ChEMBL document CHEMBL4130442, “Design, synthesis and structure-activity relationship studies of a focused library of pyrimidine moiety with anti-proliferative and anti-metastasis activities in triple negative breast cancer” (Eur J Med Chem, 2017)

Columns and labels:
[1] = target: T1, Platelet-derived growth factor receptor beta (Homo sapiens, UniProt P09619); test: Inhibition of PDGFRbeta in human MDA-MB-231 cells assessed as Akt Ser473 phosphorylation level at 10 uM incubated for 24 hrs by Western blot relative to untreated control; format: cell-based
T1 sequence (P09619 whole entry): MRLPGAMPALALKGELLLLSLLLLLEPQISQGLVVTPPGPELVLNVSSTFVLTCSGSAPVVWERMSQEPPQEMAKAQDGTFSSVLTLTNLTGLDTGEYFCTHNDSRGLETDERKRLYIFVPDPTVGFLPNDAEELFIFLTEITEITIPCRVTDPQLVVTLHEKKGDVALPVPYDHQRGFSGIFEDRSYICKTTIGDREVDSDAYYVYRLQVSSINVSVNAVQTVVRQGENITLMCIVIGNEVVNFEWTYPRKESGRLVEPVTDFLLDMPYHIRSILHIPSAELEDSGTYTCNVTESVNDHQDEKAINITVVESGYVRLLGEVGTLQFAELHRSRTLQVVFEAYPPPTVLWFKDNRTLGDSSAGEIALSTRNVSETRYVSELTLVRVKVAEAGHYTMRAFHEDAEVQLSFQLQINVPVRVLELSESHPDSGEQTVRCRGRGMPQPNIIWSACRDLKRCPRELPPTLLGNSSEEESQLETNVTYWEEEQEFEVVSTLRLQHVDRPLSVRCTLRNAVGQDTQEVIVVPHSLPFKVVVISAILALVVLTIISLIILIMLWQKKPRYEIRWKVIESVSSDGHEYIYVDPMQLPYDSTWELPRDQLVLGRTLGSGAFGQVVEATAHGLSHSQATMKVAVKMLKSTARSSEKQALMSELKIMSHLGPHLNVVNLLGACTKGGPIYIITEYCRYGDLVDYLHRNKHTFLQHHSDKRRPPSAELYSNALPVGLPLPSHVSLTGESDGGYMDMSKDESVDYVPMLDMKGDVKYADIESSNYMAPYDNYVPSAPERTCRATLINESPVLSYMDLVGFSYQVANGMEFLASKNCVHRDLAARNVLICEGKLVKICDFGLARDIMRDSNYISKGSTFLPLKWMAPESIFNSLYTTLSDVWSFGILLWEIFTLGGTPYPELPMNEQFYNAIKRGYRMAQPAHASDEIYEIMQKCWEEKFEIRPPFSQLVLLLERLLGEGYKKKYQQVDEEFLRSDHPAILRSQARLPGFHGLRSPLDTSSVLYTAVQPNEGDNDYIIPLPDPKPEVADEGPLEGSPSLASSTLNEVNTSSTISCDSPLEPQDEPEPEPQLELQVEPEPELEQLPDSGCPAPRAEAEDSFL
Outline: (§1)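 Cells were treated 24 h at several concentrations. Pooled adherent and floating cells were lysed in Hepes 50 mM pH 7.4 / 1% Triton X-100 buffer with vanadate, NaF, EDTA, PMSF, aprotinin and leupeptin. Equal protein was run on 10-15% SDS-PAGE and blotted to PVDF. PDGFR-β-AKT-ULK1 pathway phospho-proteins were probed and detected by ECL, with β-actin as loading control.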

[2] = test system: MDA-MB-231; test: Effect on total Akt protein level in human MDA-MB-231 cells at 10 uM incubated for 24 hrs by Western blot relative to untreated control; format: ADME, cell-based; details: mda-mb-231, 24 h
Outline: (§2)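 MDA-MB-231 cells were exposed for 24 h. Adherent and floating cells were pooled and lysed for 1 h at 4 °C in 50 mM Hepes pH 7.4 with 1% Triton X-100, orthovanadate, NaF, EDTA, PMSF, aprotinin and leupeptin. After 12,000 rpm clearing, equal protein was run on 10-15% SDS-PAGE and blotted to PVDF. Detection used HRP-ECL, with β-actin as loading control and densitometric quantification.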

[3] = test system: MDA-MB-231; test: Effect on total Akt protein level in human MDA-MB-231 cells at 5 uM incubated for 24 hrs by Western blot relative to untreated control; format: ADME, cell-based; details: mda-mb-231, 24 h; outline: as §2
[4] = target: Dual specificity mitogen-activated protein kinase kinase; MEK1/2 (Homo sapiens) (UniProt P36507+Q02750); test: Inhibition of MEK1/2 in human MDA-MB-231 cells assessed as MEK1/2 Ser217/221 phosphorylation level at 10 uM incubated for 24 hrs in presence of PDGFRbeta siRNA by Western blot relative to untreated control; format: cell-based
Chain of Dual specificity mitogen-activated protein kinase kinase; MEK1/2 (Homo sapiens) (P36507 whole entry, looked up): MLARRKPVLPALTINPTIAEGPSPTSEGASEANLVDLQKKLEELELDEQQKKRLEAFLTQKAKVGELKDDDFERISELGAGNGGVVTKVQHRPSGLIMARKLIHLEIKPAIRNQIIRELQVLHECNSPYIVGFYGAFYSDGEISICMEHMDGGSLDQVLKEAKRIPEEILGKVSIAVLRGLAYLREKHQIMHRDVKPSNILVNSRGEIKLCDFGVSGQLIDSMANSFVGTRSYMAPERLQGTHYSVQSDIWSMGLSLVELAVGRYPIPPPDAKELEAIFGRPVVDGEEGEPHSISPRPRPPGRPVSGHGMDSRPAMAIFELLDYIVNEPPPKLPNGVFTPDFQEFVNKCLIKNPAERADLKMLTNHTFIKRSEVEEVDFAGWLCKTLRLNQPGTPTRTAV
Chain of Dual specificity mitogen-activated protein kinase kinase; MEK1/2 (Homo sapiens) (Q02750 whole entry, looked up): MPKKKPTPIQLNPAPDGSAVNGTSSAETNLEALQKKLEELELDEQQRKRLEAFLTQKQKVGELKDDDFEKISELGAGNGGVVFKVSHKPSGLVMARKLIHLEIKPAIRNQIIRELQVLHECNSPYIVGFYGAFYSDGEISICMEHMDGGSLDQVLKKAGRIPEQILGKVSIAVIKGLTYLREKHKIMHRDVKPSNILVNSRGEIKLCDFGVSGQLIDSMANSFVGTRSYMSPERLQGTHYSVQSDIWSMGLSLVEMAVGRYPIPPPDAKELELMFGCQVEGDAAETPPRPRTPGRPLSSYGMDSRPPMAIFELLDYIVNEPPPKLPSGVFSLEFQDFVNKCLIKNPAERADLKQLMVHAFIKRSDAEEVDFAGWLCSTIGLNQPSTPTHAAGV

[5] = target: T1, Platelet-derived growth factor receptor beta; test: Inhibition of PDGFRbeta in human MDA-MB-231 cells assessed as mTOR Ser2448 phosphorylation level at 5 uM incubated for 24 hrs by Western blot relative to untreated control; format: cell-based; outline: as §1
[6] = test system: MDA-MB-231; test: Effect on total c-Raf protein level in human MDA-MB-231 cells at 2.5 uM incubated for 24 hrs in presence of PDGFRbeta siRNA by Western blot relative to untreated control; format: cell-based; details: mda-mb-231, 24 h
[7] = test system: MDA-MB-231; test: Effect on total ULK1 protein level in human MDA-MB-231 cells at 5 uM incubated for 24 hrs by Western blot relative to untreated control; format: ADME, cell-based; details: mda-mb-231, 24 h; outline: as §2
[8] = test system: MDA-MB-231; test: Induction of apoptosis in human MDA-MB-231 cells assessed as change in cleaved caspase-3 protein level at 2.5 uM incubated for 24 hrs by Western blot method relative to untreated control; format: functional; outline: as §2
[9] = target: T1, Platelet-derived growth factor receptor beta; test: Inhibition of PDGFRbeta in human MDA-MB-231 cells assessed as Akt Ser473 phosphorylation level at 2.5 uM incubated for 24 hrs in absence of PDGFRbeta siRNA by Western blot relative to untreated control; format: cell-based
Outline: (§3)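 Cells were transfected with control or PDGFR-β siRNA, then treated with 2.5 μM compound for 24 h. PDGFR-β-AKT-ULK1 pathway phospho-proteins were assessed by western blot: lysis in Hepes pH 7.4 / Triton buffer, 10-15% SDS-PAGE, PVDF, ECL detection, β-actin as loading control.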

[10] = test system: MDA-MB-231; test: Induction of autophagy in human MDA-MB-231 cells assessed as change in Beclin-1 protein level at 2.5 uM incubated for 24 hrs in presence of control siRNA by Western blot method relative to untreated control; format: functional; outline: as §2
[11] = test system: MDA-MB-231; test: Effect on total Ras protein level in human MDA-MB-231 cells at 2.5 uM incubated for 24 hrs in presence of PDGFRbeta siRNA by Western blot relative to untreated control; format: cell-based; details: mda-mb-231, 24 h
[12] = test system: MDA-MB-231; test: Induction of autophagy in human MDA-MB-231 cells assessed as change in Beclin-1 protein level at 2.5 uM incubated for 24 hrs by Western blot method relative to untreated control; format: functional; outline: as §2
[13] = test system: MDA-MB-231; test: Induction of autophagy in human MDA-MB-231 cells assessed as change in LC3-2 protein level at 2.5 uM incubated for 24 hrs in absence of PDGFRbeta siRNA by Western blot method relative to untreated control; format: functional
Outline: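 Before treatment, MDA-MB-231 cells were transfected with control or PDGFR-β siRNA, then exposed to 2.5 μM compound for 24 h. Lysates of pooled adherent and floating cells were immunoblotted (10-15% SDS-PAGE, PVDF, ECL) for PDGFR-β-AKT-ULK1 autophagy signalling markers, with β-actin as loading control.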

[14] = test system: MDA-MB-468; test: Antiproliferative activity against human MDA-MB-468 cells incubated for 24 hrs by MTT assay; format: functional, cell-based; details: MDA-MB-468, 24 h
[15] = test system: MDA-MB-231; test: Effect on total MEK1/2 protein level in human MDA-MB-231 cells at 10 uM incubated for 24 hrs in presence of PDGFRbeta siRNA by Western blot relative to untreated control; format: cell-based; details: mda-mb-231, 24 h
[16] = target: T1, Platelet-derived growth factor receptor beta; test: Inhibition of PDGFRbeta in human MDA-MB-231 cells assessed as C-Raf Ser259 phosphorylation level at 5 uM incubated for 24 hrs in presence of PDGFRbeta siRNA by Western blot relative to untreated control; format: cell-based
[17] = test system: MDA-MB-436; test: Antiproliferative activity against human MDA-MB-436 cells incubated for 24 hrs by MTT assay; format: functional, cell-based; details: MDA-MB-436, 24 h
[18] = test system: MDA-MB-231; test: Induction of autophagy in human MDA-MB-231 cells assessed as change in Beclin-1 protein level at 5 uM incubated for 24 hrs by Western blot method relative to untreated control; format: functional
Outline: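 MDA-MB-231 cells (ATCC; DMEM, 10% FBS, 5% CO2) were treated 24 h over a concentration series. Adherent and floating cells were pooled and lysed 1 h at 4 °C (50 mM Hepes pH 7.4, 1% Triton X-100, phosphatase/protease inhibitors). Equal protein was run on 10-15% SDS-PAGE, transferred to PVDF, probed for Beclin-1, p62 and LC3 with HRP/ECL detection, and normalised to β-actin.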

[19] = test system: MDA-MB-231; test: Induction of apoptosis in human MDA-MB-231 cells assessed as change in cleaved PARP protein level at 10 uM incubated for 24 hrs by Western blot method relative to untreated control; format: functional; outline: as §2
[20] = test system: MDA-MB-231; test: Effect on total PDGFRbeta protein level in human MDA-MB-231 cells at 5 uM incubated for 24 hrs by Western blot relative to untreated control; format: ADME, cell-based; details: mda-mb-231, 24 h; outline: as §2
[21] = target: T1, Platelet-derived growth factor receptor beta; test: Inhibition of PDGFRbeta in human MDA-MB-231 cells assessed as Akt Ser473 phosphorylation level at 2.5 uM incubated for 24 hrs in presence of control siRNA by Western blot relative to untreated control; format: cell-based; outline: as §3
[22] = target: T1, Platelet-derived growth factor receptor beta; test: Inhibition of PDGFRbeta in human MDA-MB-231 cells assessed as PDGFRbeta Tyr740 phosphorylation level at 5 uM incubated for 24 hrs by Western blot relative to untreated control; format: cell-based; outline: as §1
[23] = test system: MDA-MB-231; test: Effect on total Ras protein level in human MDA-MB-231 cells at 5 uM incubated for 24 hrs by Western blot relative to untreated control; details: mda-mb-231, 24 h

COc1cccc(Nc2cc(N3CCN(C(=O)Nc4ccc(C(F)(F)F)cc4)CC3)ncn2)c1
fold change (FC) [1]: 0.18
fold change (FC) [2]: 0.76
fold change (FC) [3]: 0.84
fold change (FC) [4]: 1.01
fold change (FC) [5]: 0.23
fold change (FC) [6]: 0.8
fold change (FC) [7]: 0.91
fold change (FC) [8]: 0.87
fold change (FC) [9]: 0.48
fold change (FC) [10]: 3.54
fold change (FC) [11]: 1.2
fold change (FC) [12]: 2.3
fold change (FC) [13]: 2.87
IC50 [14]: 3190 nM
fold change (FC) [15]: 1.03
fold change (FC) [16]: 1.06
IC50 [17]: 2360 nM
fold change (FC) [18]: 2.8
fold change (FC) [19]: 0.97
fold change (FC) [20]: 1.1
fold change (FC) [21]: 0.88
fold change (FC) [22]: 0.78
fold change (FC) [23]: 1.35
